# HCT116 PTEN-null: PTEN-deleted cell growth suppression | 1.2% of 140,000 active | HCT116 PTEN-null viability, CellTiter-Glo, 60 h; stronger effect = lower value | viability, % at 10 µM | AID 827;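 active = viability at or below a set limit, 4 SD under the median of all tested compounds, cut at about 3.7% in these data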;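 also: PTEN knockout HCT116 line with beta catenin targeted HCT116 as companion control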
# HCT116 bCat-KO: beta-catenin-lacking colon tumor cell growth suppression | AID 818 | 1.5% of 140,000 active | viability, % at 10 µM | HCT116 beta-catenin knockout viability, CellTiter-Glo, 60 h; stronger effect = lower value;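 active = viability at or under a set limit, the compound median less 4 SD, cut at about 6% in these data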;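 also: 0% = Hyamine 1622 control at 20 µM and 100% = untreated cell control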
# Fibroblast inh: blocks proliferation of human lung fibroblasts | LL 47 human lung fibroblast viability, ATP luminescence; stronger effect = lower value | viability, % at 10 µM | 1.1% of 85,000 active | AID 719;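 active = viability at or below 50% in the single dose screen; inactive = viability above 50%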;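 also: compound exposure lasted 72 h before the ATP readout; 100% = median luminescence of untreated cell-only wells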
#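 Assay system: human lung fibroblast line LL 47, low passage. Input: 1,150 fibroblasts seeded per well. Times: overnight cell rest, 72 h compound treatment at 37 °C. Evaluation: % viability of median cell-only signal. Technique: luminescent ATP detection, CellTiter-Glo. Control set: cell-only wells, no compound.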
# HUVEC inhibit: blocks proliferation of human endothelial cells; HUVEC proliferation, CellTiter-Glo luminescence, 72 h; stronger effect = lower value; viability, % at 10 µM (by protocol); 1.1% of 86,000 active; AID 648;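 active = viability at or below 30%; inactive = viability above 30%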;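 also: 100% = median luminescence of DMSO-only cell control wells on each plate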
# H69AR inhibit: blocks growth of human H69AR lung tumor cells; H69AR lung tumor viability, ATP luminescence, 72 h; stronger effect = lower value; viability, % at 10 µM; 6% of 85,000 active; AID 598;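 active = viability at or below 40%; inactive = viability above 40%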;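 also: multidrug resistant small cell line overexpressing MRP-1 efflux transporter; 100% = mean luminescence of untreated control wells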
# The depositor's hits bear a star; . = not tested or not shown. Many of the other results were omitted from the sample, so hits are more common in it than they were.
SMILES,HCT116 PTEN-null,HCT116 bCat-KO,Fibroblast inh,HUVEC inhibit,H69AR inhibit
Cc1cccc(C)c1NS(=O)(=O)c1ccc2c(c1)C(=O)c1ccccc1C2=O,87,83,.,.,.
COc1ccc(Cl)cc1Nc1nc(-c2sc(NC(=O)c3ccccc3)nc2C)cs1,1.1*,1.2*,.,.,.
Cc1ccc(C)c(CSc2nnc([C@@H](N)C(C)C)o2)c1,106,109,105,95,90
Cc1cc(NCCCN2CCOCC2)n2nc(C)c(-c3ccccc3)c2n1,80,67,100,94,22*
Oc1ccc(/C=N/n2c(-c3ccco3)csc2=Nc2cccnc2)c(O)c1,31,31,.,.,.
CCC1Oc2ccc(C)cc2N(CC(=O)N(Cc2ccc3c(c2)OCO3)CC2CCCO2)C1=O (configuration not stated),70,79,104,96,50
COc1ccccc1/C=C/C1(C(=O)NC2CCCC2)CC(=O)N1c1ccc(C)cc1 (configuration not stated),10,10,48*,39,2.1*
Cc1ccc(C2C(/C=C3/SC(=S)NC3=O)=C(c3cccs3)Oc3ccccc32)cc1 (configuration not stated),60,64,92,49,14*
Cc1ccc(C)c(C(=O)COC(=O)c2cc([N+](=O)[O-])ccc2NCCO)c1,75,86,.,.,.
COc1ccc(-c2c[n+]3c4n2CCCCC4=C(c2ccccc2)C3)cc1,3.5*,3.8*,36*,47,48
COc1ccc(C(c2nnnn2C2CCCC2)N2CCC(C)CC2)c(OC)c1 (configuration not stated),64,64,93,101,62
CCCc1ccc(OCc2ccc(C(=O)N3CCN(c4ccccn4)CC3)o2)c(OC)c1,48,51,93,59,61
COc1ccc(N2C(N)=C(C#N)C(c3ccsc3)C3=C2CCCC3=O)c(OC)c1 (configuration not stated),86,85,.,.,.
Cn1cc(C(=O)c2ccc(Cl)cc2Cl)cc1C(=O)N/N=C(\N)COc1ccc(Cl)cc1Cl,18,14,68,62,18*
CCCc1nnc(NC(=O)c2c(O)c3cccc4c3n(c2=O)CCC4)s1,.,.,97,108,6.0*
COc1ccc(C2=Nn3c(nnc3-c3cccnc3)SC2)cc1OC,.,.,45*,71,85
C=CCSc1nnc2c(n1)OC(c1c(C)[nH]n(-c3ccccc3)c1=O)Nc1ccccc1-2 (configuration not stated),101,98,.,.,.
CC(C)OC(=O)c1nn2c(C(F)(F)F)cc(-c3ccc(Br)o3)nc2c1Br,95,95,76,77,35*
COC(=O)CSC1=C(C#N)C(c2ccsc2)CC(=O)N1 (configuration not stated),48,54,93,69,38*
Cc1sc2nc(CN3CCCC3)nc(N3CCN(S(=O)(=O)c4cccs4)CC3)c2c1C,39,33,70,6.4*,67
Cc1ccc(-n2nnnc2-c2ccco2)cc1,97,98,96,96,95
CC(C)(C)CC(C)(C)NCC(O)COc1c(F)cc(Br)cc1F (configuration not stated),26,13,76,99,9.7*
N=c1sc2ccccc2n1-c1ccccc1,96,99,100,94,31*
OC1(Cc2ccn[nH]2)CCCCC1,101,88,104,28*,102
Cc1ccc(-c2cc3c(nn2)-c2ccccc2C3=O)cc1,.,.,47*,58,12*
SMILES,HCT116 PTEN-null,HCT116 bCat-KO,Fibroblast inh,HUVEC inhibit,H69AR inhibit
O=C(CNC1CCCCCC1)c1cccs1,90,92,.,.,.
O=C(/C=C/c1ccccc1[N+](=O)[O-])Nc1cccnc1,92,93,.,.,.
CCCN(CCC)C(=O)Cn1c(=O)n(CCCCCC(=O)Nc2ccccc2)c(=O)c2sccc21,94,99,.,.,.
COc1ccc(-c2[nH]ncc2-c2ccc3c(c2)OCCO3)c(O)c1,80,86,.,.,.
O=C(COc1ccc(-c2nnco2)cc1)N1CCN(S(=O)(=O)c2ccc3ccccc3c2)CC1,78,79,88,101,36*
CCN(CC)c1ccc(/C=N/NC(=O)Cc2cccs2)c(O)c1,6,5.2*,.,.,.
C=CCn1c(SCC(=O)N2CC(=O)Nc3ccccc32)nc2scc(-c3ccccc3)c2c1=O,52,55,99,74,26*
O=C(Cc1ccc(Cl)cc1)NN1C(=O)c2ccccc2C1=O,111,99,.,.,.
Oc1cccc(Nc2nc(NCC3CCCO3)c3ccccc3n2)c1 (configuration not stated),3.4*,1.9*,90,85,104

# Screens: PubChem, SRMLSC
